Hits are enriched below; roughly 11% of the tested compounds scored in any of these assays.
TNAP act mid DEA = activators of human TNAP at intermediate phosphate acceptor | P05186 | purified TNAP, CDP-star luminescence, 100 mM DEA, 30 min; stronger effect = higher value; scale: 0 levamisole-inhibited, 1 vehicle-only enzyme | activation factor at 20 µM | 64,000 tested, under 10 active;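 active = activation factor of at least 2 at 20 µM, relative to controls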
M1 antag = antagonists of rat M1 muscarinic receptor | B-score at 10 µM | 3.4% of 64,000 active | P08482 | CHO-M1 cells, Fluo-4 calcium, ACh EC80 antagonist mode; stronger effect = lower value;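 active = calcium fluorescence response, raw or row-and-column corrected B-score, differing from the plate sample mean either way at a set confidence level, mostly lower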
S1P1 ag-PAM = activates or potentiates agonism at human S1P1 receptor. 0.57% of 56,000 active. activation, % at 9.5 µM. S1P1 CRE-bla cells, forskolin, beta-lactamase FRET, potentiator mode; S1P1 agonist co-added at EC20, 2 nM; 100% = saturating reference agonist, 0% = basal;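 active = activation above a cutoff set at the mean activation of all tested compounds plus 3 SD, cut at about 54% in these data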;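 note: forskolin at 4 µM as EC80 and the EC20 agonist is SEW2871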
M1 ag = activates the M1 muscarinic receptor; B-score at 10 µM; CHO-M1 cells, Fluo-4 calcium fluorescence, agonist mode; stronger effect = higher value; 3% of 64,000 active;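 active = fluorescence rise, raw or as B-score row- and column-corrected plate score, outside the 99.7% band of its plate's samples, either direction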
D1 allo mod = D1 dopamine receptor (human) allosteric modulation; P21728; HEK293 D1, CRE-luciferase, dopamine EC30 potentiation; actives deviate in either direction; 5.9% of 58,000 active; B-score at 10 µM;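 active = luminescence count or its row- and column-corrected plate score outside the 99.7% band of the plate's sample wells, on either side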
S1P3 agonist = S1P3 (human) receptor agonism; S1P3 NFAT-BLA reporter cells, FRET ratio; relative to 1 µM S1P, basal subtracted; activation, % at 4.5 µM; 0.1% of 60,000 active; AID 373;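 active = activation above the screen-wide mean plus 3 SD, cut at about 4.5% in these data, passing the limit was not always enough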
Target sequence (Q99500 whole entry, looked up): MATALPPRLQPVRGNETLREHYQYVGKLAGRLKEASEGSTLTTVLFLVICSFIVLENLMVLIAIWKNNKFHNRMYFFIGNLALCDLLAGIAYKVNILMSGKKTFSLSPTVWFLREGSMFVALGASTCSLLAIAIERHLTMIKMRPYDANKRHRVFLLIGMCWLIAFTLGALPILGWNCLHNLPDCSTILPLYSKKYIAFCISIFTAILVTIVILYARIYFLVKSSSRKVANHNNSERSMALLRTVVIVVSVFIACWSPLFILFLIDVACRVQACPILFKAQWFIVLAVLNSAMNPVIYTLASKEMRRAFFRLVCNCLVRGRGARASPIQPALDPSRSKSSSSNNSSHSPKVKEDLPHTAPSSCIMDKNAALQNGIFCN
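material = human S1P3 NFAT-BLA reporter CHO cells | schedule = 4 h compound at 37 °C, 2 h substrate at RT | measured by = fluorescent BLA substrate, ex 405 nm, em 460/535 nm ratio | controls = 1 µM S1P reference | replication = primary once, confirmation triplicate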
M1 agonist conf = rat M1 muscarinic agonism, confirmation. shares compounds with M1 ag. CHO-M1 cells, Fluo-4 calcium fluorescence, agonist mode; actives lie on both sides. fluorescence change (max-min) at 10 µM. 19% of 1,700 active. AID 1488;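 active = fluorescence change differs from the solvent-only DMSO control mean at a set confidence level in both duplicate runs; inconclusive = differs from solvent-only control mean in just one of two runs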;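 note: an EC20 dose of acetylcholine follows compound addition during the same imaging run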
M4 agonist ctr = rat M4 muscarinic agonism, M1 counter-screen; 9% of 1,700 active; fluorescence change (max-min) at 10 µM; CHO M4/Gqi5 cells, Fluo-4 calcium fluorescence, agonist mode; actives lie on both sides; shares compounds with M1 ag;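 active = fluorescence change differing from the plate's solvent-only control wells at 99.7% confidence in both duplicates, whether higher or lower; inconclusive = differs from solvent controls in only one of two duplicates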
Of the large screens only hits and unclear results are named; the others gave an inactive call (follow-up assays come after a bar, where shown).

O=C(CNS(=O)(=O)c1ccc(Br)s1)NCC1COc2ccccc2O1 (stereo not given)	none
CC(=O)c1sc(NC(=O)C=C(C)C)nc1C	M1 ag -2.2 (no result: S1P1 ag-PAM) | M1 agonist conf -25 | M4 agonist ctr inactive
CCN=C1SC(CC(=O)Nc2ccc(C(F)(F)F)cc2)C(=O)N1CC (stereo not given)	M1 antag -2.95, M1 ag 12.4 (no result: D1 allo mod) | M1 agonist conf inconclusive | M4 agonist ctr inactive
Cc1ccc2c(C)nc(NC3=NCN(Cc4ccccc4)CN3)nc2c1	none
CCn1c(Cc2ccccc2)nnc1SCC(=O)Nc1ccc2c(c1)OCCO2	none (no result: D1 allo mod)
COc1cc(NS(=O)(=O)c2ccc(C)cc2C)cc(OC)c1OC	M1 ag 4.1 | M1 agonist conf inconclusive | M4 agonist ctr inactive
CC(C)(C)OC(=O)N[C@@H](Cc1ccccc1)c1nnc(S(=O)(=O)Cc2ccccc2)o1	S1P1 ag-PAM 86, M1 ag 21 | M1 agonist conf inactive | M4 agonist ctr inactive
C=CCn1c(SCC(=O)c2ccc(OC)cc2)nnc1C(C)NC(=O)c1cccs1 (stereo not given)	M1 ag -2.8 (no result: S1P1 ag-PAM) | M1 agonist conf inconclusive | M4 agonist ctr inactive
COc1ccc2c(c1OC)C(=O)N1c3ccccc3C(=O)N(c3ccccc3)C21 (stereo not given)	M1 ag 13.4 (no result: D1 allo mod) | M1 agonist conf inconclusive | M4 agonist ctr inactive
CC1Cc2ccccc2N1C(=O)CN1C(=O)NC(C)(c2ccc3c(c2)OCCO3)C1=O (stereo not given)	M1 ag 5.62 | M1 agonist conf inactive | M4 agonist ctr inactive
O=C(C1CCCN(S(=O)(=O)c2cccc3cccnc23)C1)N1CCc2ccccc21 (stereo not given)	M1 ag 3.1 | M1 agonist conf inconclusive | M4 agonist ctr inactive
COC(=O)COC(=O)CC(CC(N)=O)c1ccccc1 (stereo not given)	none
Cn1c(=O)c2c(nc(N3CCN(Cc4ccccc4)CC3)n2CCCc2ccccc2)n(C)c1=O	M1 ag 4.17 | M1 agonist conf inactive | M4 agonist ctr inactive
Cc1oc(-c2ccc(Cl)cc2)nc1CN1CCCC(C(=O)N2CCN(C(=O)c3ccco3)CC2)C1 (stereo not given)	M1 ag 4, D1 allo mod -3.3 | M1 agonist conf inactive | M4 agonist ctr inactive
COc1cc2nc(-c3ccccc3)nc(N3CCCC3)c2cc1OC	none (no result: D1 allo mod)
CC(C)[C@H](NC(=O)NCc1cccs1)C(=O)O	none
COc1ccccc1N1CCN(c2nc(-c3ccccc3)cc(C(F)(F)F)n2)CC1	none (no result: S1P1 ag-PAM, D1 allo mod, S1P3 agonist)
CC(=O)n1nc(-c2ccco2)nc1N	none
CCOC(=O)CNC(=O)Nc1cc(C(C)(C)C)nn1-c1ccccc1	none (no result: S1P1 ag-PAM, D1 allo mod, S1P3 agonist)
COc1cc(CC(=O)Oc2ccc3c(c2)OCO3)cc(OC)c1OC	none
CCCN(CCC)c1nc2ccccc2nc1C(C#N)C(=O)OC(C)COC (stereo not given)	none (no result: D1 allo mod)
CCCn1c(-c2cccs2)nc2ccccc21	none
COc1ccc(OC)c(C2C(C(C)=O)=C(O)C(=O)N2c2ccc(F)cc2)c1 (stereo not given)	none (no result: M1 antag, M1 ag)
N#Cc1c(NCCO)nc(NCc2ccccc2)c2c1CCN(Cc1ccccc1)C2	M1 ag 3.3 (no result: D1 allo mod) | M1 agonist conf inactive | M4 agonist ctr inactive
N#CC(C(=O)NCc1ccccc1)c1nc2ccccc2nc1N1CCCC1 (stereo not given)	M1 antag -17, M1 ag 177 | M1 agonist conf 1394 | M4 agonist ctr 794
O=C(Cn1c(=O)sc2ccccc21)Nc1ccc(S(=O)(=O)N2CCCC2)cc1	none
O=C(c1cc(-c2ccncc2)nc2ccc(Cl)cc12)N1CCN(C(=O)C2CCCO2)CC1 (stereo not given)	M1 ag 2.9 | M1 agonist conf inactive | M4 agonist ctr inactive
CC(=O)c1c(C)[nH]c(C(=O)OCc2nnc(-c3ccccc3)o2)c1C	M1 ag 2.77 | M1 agonist conf inconclusive | M4 agonist ctr -69.8
N#Cc1ccccc1CSc1nc(N2CCCCC2)nc(N2CCCCC2)n1	M1 ag 7.4 | M1 agonist conf inactive | M4 agonist ctr inactive
Cc1ccc(N=C(c2cccs2)N2CCOCC2)cc1	none
CCCCn1c(NC(=O)c2ccccc2Cl)c(C#N)c2nc3ccccc3nc21	M1 ag 19.7 | M1 agonist conf 58.7 | M4 agonist ctr inactive
COc1ccc(N2CC(C)Cn3c2nc2c3c(=O)[nH]c(=O)n2C)cc1 (stereo not given)	none
O=c1oc2c3c4c(cc2c(C(F)(F)F)c1CCN1CCOCC1)CCCN4CCC3	M1 antag -2.9, M1 ag 277 (no result: D1 allo mod) | M1 agonist conf 1525 | M4 agonist ctr 1404
CN1CCN(Cc2nc3c(c(=O)n(C)c(=O)n3C)n2Cc2ccccc2Cl)CC1	none
O=C(CCCC(=O)N(CC(=O)NC1CCCC1)Cc1ccccc1)Nc1ccccn1	none
Cc1ccc(S(=O)(=O)NC2=NCN(C3CCCCC3)CN2)cc1	none
O=C(CSCc1cccc(Br)c1)N1CCOCC1	none
CCOC(=O)CSC1=C(C#N)C(c2ccc3c(c2)OCO3)CC(=O)N1 (stereo not given)	none
Cc1ccccc1S(=O)(=O)Cc1ccc(C(=O)N2CCN(c3ccc(F)cc3)CC2)o1	M1 ag 3.2 | M1 agonist conf inactive | M4 agonist ctr inactive
CCOc1ccc(S(=O)(=O)N(C)CCO)cc1-c1nc2c(C(C)(C)C)nn(C)c2c(=O)[nH]1	M1 ag 5.6 (no result: D1 allo mod) | M1 agonist conf inactive | M4 agonist ctr inactive
Cc1cc(C)c(C#N)c(=N)o1	none (no result: S1P1 ag-PAM, D1 allo mod, S1P3 agonist)
Cn1c(=O)c2c(nc(NCc3ccccc3)n2C)n(C)c1=O	none
CC(=O)c1sc(NC(=O)C2(F)C(F)(F)C(F)(F)C(F)(F)C(F)(F)C2(F)F)nc1C	S1P1 ag-PAM 111, M1 ag 9.2, D1 allo mod -2.1 | M1 agonist conf inactive | M4 agonist ctr inconclusive
CCOc1ccc(S(=O)(=O)N(C)C)cc1-c1nc2c(C(C)(C)C)nn(C)c2c(=O)[nH]1	none
CCN=C1SC(CC(=O)NC2CCCCC2)C(=O)N1CC (stereo not given)	none
C1COC(NC(C2CC2)C2CC2)=N1	none
CCN(CC)c1nc2ccccc2nc1C(C#N)C(=O)NCCc1ccccc1 (stereo not given)	M1 ag 219 | M1 agonist conf 2068 | M4 agonist ctr 1724
CC(C)(C)NC(=O)C1CCCN(S(=O)(=O)c2cccc3cccnc23)C1 (stereo not given)	none
Cc1ccccc1NC(=O)CN(C)S(=O)(=O)c1cccc2cccnc12	none (no result: D1 allo mod)
S=c1[nH]nc(-c2ccco2)n1Cc1ccccc1	none (no result: D1 allo mod)

Source: PubChem
